Bioassay records: PubChem, The Scripps Research Institute Molecular Screening Center
Compounds with a hit are over-represented: about 1.8% of the library has one in this group of screens.
UHRF1 MBD2 ctr – blocks human UHRF1 binding to methylated DNA | inhibition, % at 4.4 µM | hit rate 0.75% among 370,000 | AID 687016 | UHRF1 binding to methylated oligo, TR-FRET;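 further: UHRF1 SRA domain binding a hemimethylated CpG hairpin DNA probe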
LEDGF integ inh – blocks HIV-1 LEDGF/p75-dependent DNA integration; inhibition, % at 3.7 µM; hit rate 0.64% among 370,000; AID 743269; TR-FRET IN-LEDGF/p75 DNA integration, Eu/Cy5;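 active means inhibition above the screen-wide mean plus 3 SD, cut at about 13% in these data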;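 further: signal is the Cy5 over europium emission ratio at 671 and 618 nm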
MBD2 DNA inh – inhibitors of human MBD2 binding to methylated oligonucleotide | Q9UBB5 | TR-FRET | inhibition, % at 4.4 µM | hit rate 0.31% among 370,000; in the data active means inhibition above about 13%
Target sequence (Q9UBB5 whole entry, looked up): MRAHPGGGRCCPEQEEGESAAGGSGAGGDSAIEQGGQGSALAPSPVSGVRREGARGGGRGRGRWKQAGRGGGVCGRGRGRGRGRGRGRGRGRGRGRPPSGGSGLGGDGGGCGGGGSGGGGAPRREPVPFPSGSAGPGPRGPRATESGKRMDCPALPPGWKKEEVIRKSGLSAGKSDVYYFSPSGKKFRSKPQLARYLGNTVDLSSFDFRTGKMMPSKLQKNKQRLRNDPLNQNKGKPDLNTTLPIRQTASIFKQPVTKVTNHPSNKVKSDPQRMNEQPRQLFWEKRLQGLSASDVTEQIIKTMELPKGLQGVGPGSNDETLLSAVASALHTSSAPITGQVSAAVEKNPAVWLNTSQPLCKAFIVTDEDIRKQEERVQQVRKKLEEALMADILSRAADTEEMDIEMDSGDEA
TDP2 absorb – blocks human TDP2 phosphodiesterase activity. recombinant TDP2, T5PNP hydrolysis, p-nitrophenol absorbance 415 nm. hit rate 0.34% among 370,000. inhibition, % at 12.8 µM. O95551;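 active means inhibition above the mean of all tested compounds plus 3 SD, set per campaign, cut at about 25% in these data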
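Incubation: 2 h at 37 °C; Test system: recombinant human TDP2; Quantity: enzyme 120 nM; Read-out basis: percent inhibition; Medium: 50 mM Tris-HCl pH 7.5 with Mg2+, KCl, DTT, BSA; Repeats: single replicate; Compound: 12.8 µM single point, 1% DMSO; Signal: epi absorbance; Reagent: 5 mM T5PNP chromogenic substrate; Benchmarks: no-enzyme high, DMSO-plus-enzyme low.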
core dimer inh – HCV core protein dimerization inhibition. AID 1899. hit rate 0.33% among 300,000. TR-FRET GST/Flag-core106 dimerization, 1536-well. inhibition, % at 5 µM;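 active means inhibition above the mean of all tested compounds plus 3 SD, set per screening campaign, cut at about 45% in these data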
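assay system = GST-tagged and Flag-tagged HCV core protein residues 1-106 | controls = unlabelled core106 and no-GST-core106 wells | incubation = compound-protein-antibody incubation 4 h at 22.5 °C | probe or stimulus = Eu donor and XL665 acceptor anti-tag antibodies | read-out = % inhibition based on acceptor/donor emission ratio | signal = TR-FRET 671 and 617 nm emission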
UHRF1 ctr MBD2 – UHRF1 methyl-oligo binding inhibition as MBD2 counter-screen; UHRF1 binding to methylated oligonucleotide, TR-FRET; shares compounds with MBD2 DNA inh; inhibition, % at 4.4 µM; hit rate 25% among 1,000;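 further: UHRF1 SRA domain binding a labeled hemimethylated CpG hairpin DNA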
MBD2 DBD conf – confirmation of human MBD2-DBD methylated oligonucleotide binding inhibitors; inhibition, % at 4.4 µM; shares compounds with MBD2 DNA inh; TR-FRET MBD2-DBD binding to methylated oligonucleotide; hit rate 26% among 1,000; in the data active means inhibition above about 14%
Of the large screens only hits and unclear results are named; the others gave an inactive call (follow-up assays come after a bar, where shown). Unless noted, no stated cut-off is given here; in the data, active means inhibition above about 21%; inactive means the rest.

CC(C)N1Cc2nnn(Cc3ccccc3)c2-c2cc(N3CCCC3)ccc2S1(=O)=O	none (no result: core dimer inh)
N#CCC(=O)Nc1ccc(C(=O)OCC(=O)c2ccc3c(c2)NC(=O)CO3)cc1	MBD2 DNA inh 14 (no result: core dimer inh) | UHRF1 ctr MBD2 inactive | MBD2 DBD conf 13
O=C(Nc1c[nH]c(=O)[nH]c1=O)c1cc([N+](=O)[O-])cc([N+](=O)[O-])c1	MBD2 DNA inh 29 | UHRF1 ctr MBD2 inactive | MBD2 DBD conf inactive
COC(=O)[C@]12C[C@H](CC(=O)N3CCN(C(=O)c4ccco4)CC3)C(=O)N(Cc3ccco3)C1=C[C@H](C(C)(C)C)O[C@@H]2C	none (no result: core dimer inh)
CC(=O)C1=C(O)C(=O)N(c2ccc(O)cc2)C1c1ccccc1 (configuration not stated)	MBD2 DNA inh 22 | UHRF1 ctr MBD2 inactive | MBD2 DBD conf inactive
CC(C)CCNC(=O)C1CCN(c2cncnc2)CC1	none (no result: core dimer inh)
O=C(Nc1cnc2ccccc2c1)N1CCOCC1	MBD2 DNA inh 16 | UHRF1 ctr MBD2 inactive | MBD2 DBD conf inactive
COc1ccc2nc3cc(Cl)ccc3c(Nc3cc(CN4CCCC4)c(O)c(CN4CCCC4)c3)c2n1	UHRF1 MBD2 ctr 72, MBD2 DNA inh 55 | UHRF1 ctr MBD2 86 | MBD2 DBD conf 88
COc1ccc(C(=O)OCCN(C)C2CN(Cc3cn(Cc4cccc(F)c4)nn3)S(=O)(=O)C2)cc1OC (configuration not stated)	none (no result: core dimer inh)
O=C1CC(c2ccc(S(=O)(=O)N3CCN(c4ccccc4)CC3)cc2)CN1 (configuration not stated)	MBD2 DNA inh 32 | UHRF1 ctr MBD2 inactive | MBD2 DBD conf inactive
Cc1ccc(CNC(=O)c2nnn(-c3cccc(C)c3)c2N)cc1	UHRF1 MBD2 ctr 28, MBD2 DNA inh 15 | UHRF1 ctr MBD2 inactive | MBD2 DBD conf inactive
CCCCNC[C@@]12CO[C@H](c3ccc(Cl)cc3)N1[C@@H](c1ccc(Cl)cc1)SC2	none (no result: core dimer inh)
c1ccc(Nc2ccnc(Nc3ccccc3)n2)cc1	none
Nc1cc(Nc2ccccc2)ccn1	MBD2 DNA inh 44 (no result: core dimer inh) | UHRF1 ctr MBD2 inactive | MBD2 DBD conf inactive
COc1ccc(Cl)cc1NC(=S)N1CCC(c2ccc(C)cc2)C1 (configuration not stated)	MBD2 DNA inh 23 | UHRF1 ctr MBD2 inactive | MBD2 DBD conf inactive
COc1ccc(OCCn2cc(/C=C(\C#N)C(=O)NCc3ccco3)c3ccccc32)cc1	none
CCCCCCN1CCS(=O)(=O)N(Cc2ccc(C)cc2)C(C(=O)OC)C1 (configuration not stated)	none (no result: core dimer inh)
Cc1onc(-c2c(Cl)cccc2Cl)c1C(=O)NCCc1ccc(S(N)(=O)=O)cc1	UHRF1 MBD2 ctr 32, MBD2 DNA inh 14 | UHRF1 ctr MBD2 inactive | MBD2 DBD conf inactive
CCCC(=O)Nc1ccc(NC(=O)CCc2ccccc2)cn1	MBD2 DNA inh 69 | UHRF1 ctr MBD2 inactive | MBD2 DBD conf inactive
C=CCn1c(SCC(N)=O)nc2scc(-c3ccc(C)o3)c2c1=O	MBD2 DNA inh 14 | UHRF1 ctr MBD2 inactive | MBD2 DBD conf inactive
O=C(NCCN1CCC(Cc2ccccc2)CC1)C1CCCN(S(=O)(=O)c2ccc([N+](=O)[O-])cc2)C1 (configuration not stated)	none (no result: core dimer inh)
CCC(=O)Nc1c(C#N)c2nc3ccccc3nc2n1-c1ccc(C)cc1	none (no result: core dimer inh)
CC(C)(C)c1ccc(CC(=O)N2CCC2(C)C(=O)NS(=O)(=O)c2cccc(OC(F)F)c2)cc1 (configuration not stated)	none (no result: core dimer inh)
CC(C)[C@H](NS(=O)(=O)c1ccc2c(c1)OCCO2)C(=O)OCC(=O)Nc1ccccc1	UHRF1 MBD2 ctr 28, MBD2 DNA inh 19 | UHRF1 ctr MBD2 inactive | MBD2 DBD conf inactive
NC(=O)c1ccc(NC(=O)COC(=O)/C=C/c2ccc(Br)o2)cc1	UHRF1 MBD2 ctr 53, LEDGF integ inh 22, MBD2 DNA inh 27 (no result: core dimer inh) | UHRF1 ctr MBD2 34 | MBD2 DBD conf 22
COc1ccccc1CCNC(=O)CSc1nc(=O)[nH]c2c1CCC2	MBD2 DNA inh 23 | UHRF1 ctr MBD2 inactive | MBD2 DBD conf inactive
CCOC(=O)N1CCN(C(=O)C[C@H]2C[C@@]3(C(=O)OC)C(=C[C@H](C(C)(C)C)O[C@@H]3C)N(Cc3ccco3)C2=O)CC1	none (no result: core dimer inh)
Cc1ccc(CN(C)C(=O)c2cccc(S(=O)(=O)N3CCc4ccccc43)c2)cc1	MBD2 DNA inh 15 (no result: core dimer inh) | UHRF1 ctr MBD2 inactive | MBD2 DBD conf inactive
O=C(N=C1N(CC2CC2)CC2(C=C3CCCCC3n3c(=O)n(-c4ccccc4)c(=O)n32)N1C(=O)OCc1ccccc1)c1ccccc1 (configuration not stated)	none (no result: core dimer inh)
COC(=O)[C@]12CCCCC=C1N(Cc1ccc(OC)cc1)C(=O)[C@@H]2CC(=O)NCC12CC3CC(CC(C3)C1)C2	none (no result: core dimer inh)
C[C@H]1C2CC(OC(=O)Nc3ccc(F)cc3)C(C2)[C@H]2CCCCN21 (some centres not stated)	none (no result: core dimer inh)
N#CCSc1ncnc2sc3c(c12)CCC3	UHRF1 MBD2 ctr 24, MBD2 DNA inh 14 | UHRF1 ctr MBD2 inactive | MBD2 DBD conf inactive
COC(=O)[C@]12C[C@H](CC(=O)NCCCN3CCCC3=O)C(=O)N(Cc3ccc(Cl)cc3Cl)C1=C[C@H](COCc1ccccc1)O[C@@H]2C	none (no result: core dimer inh)
CC1Cc2ccccc2N1S(=O)(=O)c1ccc2c(c1)n(C)c(=O)c(=O)n2C (configuration not stated)	MBD2 DNA inh 14 | UHRF1 ctr MBD2 inactive | MBD2 DBD conf inactive
CC(=O)Nc1sc2c(c1-c1nc3ccccc3s1)CCN(C(C)C)CC2	MBD2 DNA inh 22 (no result: core dimer inh) | UHRF1 ctr MBD2 inactive | MBD2 DBD conf 26
O=C(Nc1sc2c(c1-c1nc3ccccc3s1)CCNC2)C(F)F	none (no result: core dimer inh)
NS(=O)(=O)c1ccc(NC(=O)c2ccc3nccnc3c2)cc1	none
COC(=O)[C@H](C(C)C)N1CCc2nnn(Cc3ccc(C)cc3)c2-c2cc(F)ccc2S1(=O)=O	none (no result: core dimer inh)
CN(Cc1ccccc1)C(=O)CN(c1ccccc1Cl)S(C)(=O)=O	none
CC1(C(=O)Nc2ccc3c(c2)OCO3)CCN1C(=O)C1CCCCC1 (configuration not stated)	none (no result: core dimer inh)
C#CCOCCOCCOCCNc1nc(N2CCN(C(=O)[C@H](CO)n3cc([C@@H](N)C(C)C)nn3)CC2)nc(N2CCN(C(=O)[C@H](CO)n3cc([C@@H](N)C(C)C)nn3)CC2)n1	UHRF1 MBD2 ctr 22, MBD2 DNA inh 15 (no result: core dimer inh) | UHRF1 ctr MBD2 inactive | MBD2 DBD conf inactive
O=C(Cc1ccc(S(=O)(=O)N2CCOCC2)s1)Nc1cc(C(F)(F)F)cc(C(F)(F)F)c1	none (no result: core dimer inh)
